Assay results as given in ChEMBL document CHEMBL5357024, “MDM2 Antagonist Idasanutlin Reduces HDAC1/2 Abundance and Corepressor Partners but Not HDAC3” (ACS Med Chem Lett, 2024).

Assays:
Format in all cases: cell-based
[1] = molecular target: T1, E3 ubiquitin-protein ligase Mdm2/Histone deacetylase 3 (Homo sapiens) (UniProt Q00987+O15379); assay: PROTAC activity at MDM2/HDAC3 in human HCT-116 cells assessed as reduction in HDAC3 abundance by measuring remaining activity at 0.25 uM measured after 24 hrs by Western blot analysis
T1 sequence (O15379 whole entry, looked up): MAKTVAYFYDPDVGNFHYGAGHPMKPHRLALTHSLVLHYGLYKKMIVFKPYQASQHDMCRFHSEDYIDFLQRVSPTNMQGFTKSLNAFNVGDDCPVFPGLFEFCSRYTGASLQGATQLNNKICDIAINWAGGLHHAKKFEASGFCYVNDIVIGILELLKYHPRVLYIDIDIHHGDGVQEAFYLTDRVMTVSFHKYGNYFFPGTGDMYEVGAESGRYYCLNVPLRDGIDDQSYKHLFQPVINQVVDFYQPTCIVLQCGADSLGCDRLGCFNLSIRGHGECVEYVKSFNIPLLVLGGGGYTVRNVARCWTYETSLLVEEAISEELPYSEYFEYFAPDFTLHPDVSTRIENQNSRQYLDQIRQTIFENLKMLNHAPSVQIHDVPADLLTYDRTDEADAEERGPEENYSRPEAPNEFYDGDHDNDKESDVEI
T1 sequence (Q00987 whole entry, looked up): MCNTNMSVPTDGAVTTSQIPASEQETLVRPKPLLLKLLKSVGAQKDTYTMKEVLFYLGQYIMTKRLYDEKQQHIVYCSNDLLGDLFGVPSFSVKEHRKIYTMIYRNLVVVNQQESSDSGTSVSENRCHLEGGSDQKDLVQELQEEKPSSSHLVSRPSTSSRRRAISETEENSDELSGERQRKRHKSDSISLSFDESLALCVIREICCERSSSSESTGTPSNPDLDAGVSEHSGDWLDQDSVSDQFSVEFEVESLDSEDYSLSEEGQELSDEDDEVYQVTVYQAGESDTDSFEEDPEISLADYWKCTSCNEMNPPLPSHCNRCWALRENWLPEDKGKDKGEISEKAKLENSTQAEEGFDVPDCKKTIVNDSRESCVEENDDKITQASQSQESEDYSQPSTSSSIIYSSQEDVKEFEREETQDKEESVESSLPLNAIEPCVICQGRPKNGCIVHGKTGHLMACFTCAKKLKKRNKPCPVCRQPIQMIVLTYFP
How it was run: (§1)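 HCT116 cells in DMEM with 10% FBS and glutamine/penicillin/streptomycin at 37 °C, 5% CO2. Seeded 4 × 10^5 cells/well, after 24 h treated 24 h with DMSO or compound in fresh medium. Lysed in Tris-HCl/NaCl/NP-40/Triton X-100 buffer with protease inhibitor, Bradford-quantified, 30 μg protein per lane. Quantitative Western blot with specific HDAC1/2/3 antibodies, IRDye secondaries, infrared imaging, versus DMSO. n = 2 replicates.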

[2] = molecular target: T2, Paired amphipathic helix protein Sin3a (Homo sapiens) (UniProt Q96ST3); assay: Induction of SIN3A degradation in human HCT-116 cells assessed as reduction in SIN3A abundance by measuring remaining activity at 0.025 uM measured after 24 hrs by Western blot analysis (reference value: 100%)
T2 sequence (whole entry): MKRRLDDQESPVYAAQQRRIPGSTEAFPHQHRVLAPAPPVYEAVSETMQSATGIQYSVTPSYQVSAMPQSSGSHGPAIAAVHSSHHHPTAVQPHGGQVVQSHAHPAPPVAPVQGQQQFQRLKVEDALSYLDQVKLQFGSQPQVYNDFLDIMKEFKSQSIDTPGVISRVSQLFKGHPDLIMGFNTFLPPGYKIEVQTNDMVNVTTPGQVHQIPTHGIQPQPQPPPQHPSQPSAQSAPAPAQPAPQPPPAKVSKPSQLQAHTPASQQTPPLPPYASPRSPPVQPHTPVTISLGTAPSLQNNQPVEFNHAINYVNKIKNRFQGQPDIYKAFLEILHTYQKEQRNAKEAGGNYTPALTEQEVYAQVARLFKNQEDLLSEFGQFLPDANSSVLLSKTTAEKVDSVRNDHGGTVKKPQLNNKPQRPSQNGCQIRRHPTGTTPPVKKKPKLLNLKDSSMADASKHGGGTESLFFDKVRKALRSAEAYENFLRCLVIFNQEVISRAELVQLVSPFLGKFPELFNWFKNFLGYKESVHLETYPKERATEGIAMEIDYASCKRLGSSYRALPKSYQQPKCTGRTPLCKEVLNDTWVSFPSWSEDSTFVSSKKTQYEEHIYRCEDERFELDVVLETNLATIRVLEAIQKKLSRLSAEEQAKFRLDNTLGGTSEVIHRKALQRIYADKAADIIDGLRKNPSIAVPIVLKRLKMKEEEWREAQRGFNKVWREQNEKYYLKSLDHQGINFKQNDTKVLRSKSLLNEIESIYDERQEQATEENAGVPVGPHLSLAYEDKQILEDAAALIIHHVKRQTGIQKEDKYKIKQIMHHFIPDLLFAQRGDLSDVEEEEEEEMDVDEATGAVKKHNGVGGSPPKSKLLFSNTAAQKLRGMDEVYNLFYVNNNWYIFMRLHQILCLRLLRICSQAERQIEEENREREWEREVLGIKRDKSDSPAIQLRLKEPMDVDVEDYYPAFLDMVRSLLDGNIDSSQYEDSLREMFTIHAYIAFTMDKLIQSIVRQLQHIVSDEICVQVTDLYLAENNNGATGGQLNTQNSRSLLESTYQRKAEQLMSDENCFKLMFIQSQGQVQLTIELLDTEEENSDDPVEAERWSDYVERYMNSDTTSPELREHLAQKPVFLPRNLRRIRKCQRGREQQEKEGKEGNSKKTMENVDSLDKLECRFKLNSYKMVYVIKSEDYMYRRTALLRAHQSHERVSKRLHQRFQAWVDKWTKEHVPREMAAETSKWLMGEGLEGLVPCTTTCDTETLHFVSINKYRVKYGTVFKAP
How it was run: (§2)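 HCT116 cells seeded in six-well plates for 24 h, then exposed 24 h to compound (0.01–10 μM) or DMSO in fresh medium. Lysis in Tris-HCl/NaCl/NP-40/Triton X-100 with protease inhibitor. Bradford-normalised 30 μg protein per lane. Quantitative Western blot used specific HDAC1, HDAC2, HDAC3, LSD1 or Sin3a antibodies with IRDye secondaries. Abundance compared with DMSO, n = 2 replicates.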

[3] = molecular target: Lysine-specific histone demethylase 1A (Homo sapiens) (UniProt O60341); assay: Induction of LSD1 degradation in human HCT-116 cells assessed as reduction in LSD1 abundance by measuring remaining activity at 0.25 uM measured after 24 hrs by Western blot analysis (reference value: 100%); how it was run: as §2
[4] = molecular target: T3, E3 ubiquitin-protein ligase Mdm2/Histone deacetylase 2 (Homo sapiens) (UniProt Q00987+Q92769); assay: PROTAC activity at MDM2/HDAC2 in human HCT-116 cells assessed as decrease in HDAC2 abundance by measuring remaining activity at 0.25 uM measured after 24 hrs by Western blot analysis (reference value: 100%); how it was run: as §2
T3 sequence (Q00987 whole entry, looked up): as the sequence (Q00987 whole entry, looked up) above
T3 sequence (Q92769 whole entry, looked up): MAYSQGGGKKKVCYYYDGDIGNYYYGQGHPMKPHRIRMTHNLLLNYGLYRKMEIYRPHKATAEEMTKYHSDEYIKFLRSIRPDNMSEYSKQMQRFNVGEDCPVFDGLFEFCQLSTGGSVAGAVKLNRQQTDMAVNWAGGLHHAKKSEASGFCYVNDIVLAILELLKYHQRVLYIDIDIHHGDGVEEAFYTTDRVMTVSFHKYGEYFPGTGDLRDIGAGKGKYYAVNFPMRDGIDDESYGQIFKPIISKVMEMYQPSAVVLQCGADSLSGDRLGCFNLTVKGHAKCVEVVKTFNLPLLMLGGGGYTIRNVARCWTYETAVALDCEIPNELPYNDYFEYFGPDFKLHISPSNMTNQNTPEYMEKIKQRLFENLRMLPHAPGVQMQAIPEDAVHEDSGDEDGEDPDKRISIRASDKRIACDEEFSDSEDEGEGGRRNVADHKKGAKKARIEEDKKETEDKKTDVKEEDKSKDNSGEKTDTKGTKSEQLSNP

[5] = molecular target: T1, E3 ubiquitin-protein ligase Mdm2/Histone deacetylase 3 (Homo sapiens); assay: PROTAC activity at MDM2/HDAC3 in human HCT-116 cells assessed as reduction in HDAC3 abundance by measuring remaining activity at 0.5 uM measured after 24 hrs by Western blot analysis; how it was run: as §1
[6] = molecular target: T1, E3 ubiquitin-protein ligase Mdm2/Histone deacetylase 3 (Homo sapiens); assay: PROTAC activity at MDM2/HDAC3 in human HCT-116 cells assessed as reduction in HDAC3 abundance by measuring remaining activity at 10 uM measured after 24 hrs by Western blot analysis (reference value: 100%); how it was run: as §1
[7] = molecular target: T3, E3 ubiquitin-protein ligase Mdm2/Histone deacetylase 2 (Homo sapiens); assay: PROTAC activity at MDM2/HDAC2 in human HCT-116 cells assessed as decrease in HDAC2 abundance by measuring remaining activity at 0.1 uM measured after 24 hrs by Western blot analysis (reference value: 100%); how it was run: as §2

Question: What does the source list for `COc1cc(C(=O)NCCOCCOCCOCCOCCC(=O)Nc2ccc(C(=O)Nc3ccccc3N)cc2)ccc1NC(=O)[C@@H]1N[C@@H](CC(C)(C)C)[C@](C#N)(c2ccc(Cl)cc2F)[C@H]1c1cccc(Cl)c1F`?
Answer: Activity [1]: 102%; Activity [2]: 100%; Activity [3]: 95%; Activity [4]: 90%; Activity [5]: 106%; Activity [6]: 91%; Activity [7]: 92%
